Bioassay records as filed in PubChem.
SENP1 FRET inh = blocks the human SENP1 SUMO protease catalytic domain | recombinant SENP1 catalytic domain, CyPet-SUMO1-YPet FRET cleavage | inhibition, % at 10 µM | hit rate 0.21% among 360,000 | AID 624204;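 active means inhibition at least 30% at 10 µM, raw YFP signal under a set limit, fluorescence ratio 0.5 to 1.5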;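 further: 0% = enzyme with DMSO and 100% = no enzyme wells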
Target sequence (Q9P0U3 419-644 limits assumed): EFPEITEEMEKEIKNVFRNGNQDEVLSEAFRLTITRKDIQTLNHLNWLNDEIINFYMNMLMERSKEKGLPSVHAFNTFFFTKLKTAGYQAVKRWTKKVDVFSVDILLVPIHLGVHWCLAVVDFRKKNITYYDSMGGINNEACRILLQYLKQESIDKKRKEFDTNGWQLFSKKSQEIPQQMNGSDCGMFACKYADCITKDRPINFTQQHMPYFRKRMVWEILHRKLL
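Controls: no-enzyme wells low, DMSO-plus-enzyme wells high control. Test system: human recombinant His6-tagged SENP1 catalytic domain enzyme. Reagent: SFCypet-SUMO1-SFYpet FRET protein substrate, 25 nM final. Doses: one dose per compound, 10 µM, 0.5% DMSO. Detection: FRET, CFP and YFP emission. Timing: 50 min reaction at room temperature.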
FAS TE block = FAS thioesterase (human) inhibition. P49327. recombinant FAS-TE, OMFH fluorogenic substrate, fluorescence endpoint. inhibition, % at 15 µM. hit rate 0.67% among 360,000. AID 602261;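 active means compounds whose normalised, plate-corrected inhibition of enzyme fluorescence in the single-dose primary screen is 50% or more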;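 further: 0% = DMSO with enzyme and 100% = substrate without enzyme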
ABCB6 inh MLPCN = inhibitors of human ABC transporter ABCB6; fluorescence ratio to DMSO, % at 10 µM; K562-ABCB6 porphyrin accumulation, flow cytometry, 1 h; active compounds read low; AID 602162; hit rate 0.19% among 360,000; Q9NP58;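 active means fluorescence ratio to DMSO below 75%, the collection mean minus 3 SD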;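 further: signal is porphyrin accumulated inside mitochondria; 100% equals median channel fluorescence of DMSO control wells; lower ratio means ABCB6 inhibition with less porphyrin fluorescence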
hiPSC survival = hiPSC single-cell survival enhancement | ATPlite luminescence; 100% = ROCK inhibitor wells, 0% = DMSO | survival enhancement, % at 20 µM | hit rate 0.044% among 360,000 | AID 602274; in the data active means survival enhancement above about 18%;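 further: cells exposed to compounds for 16 hours before the ATP read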
FAS-TE inh conf = FAS thioesterase (human) inhibition, confirmation. shares compounds with FAS TE block. recombinant FAS-TE, OMFH fluorogenic substrate, fluorescence. inhibition, % at 15 µM. hit rate 45% among 2,300. AID 624325;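 active means compounds inhibiting the enzyme by at least 50% at 15 µM in any one of the replicates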;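 further: 0% = enzyme with DMSO only and 100% = wells lacking enzyme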
Numbers without * were called inactive; . = not tested or not shown; ! = a repeat was not active. Rows were chosen to be rich in hits. Some 1.1% of all compounds tested hit in one or more screens of this group.

SMILES	SENP1 FRET inh	FAS TE block	ABCB6 inh MLPCN	hiPSC survival	FAS-TE inh conf
COc1ccc(-c2oc(=O)c3cc(OC)c(OC)cc3c2-c2ccc3c(c2)OCO3)cc1	2.3	28.6	81.0	-1.9	.
CC(C)(C)c1ccc(C(=O)NCCC(=O)Nc2ccc3c(c2)OCCO3)cc1	2.6	7.1	101.0	-0.3	.
O=C(O)c1cccc2c1-c1ccc(Cl)cc1C2=O	1.0	-3.4	88.0	-2.9	.
CC(=O)N[C@@H](C)c1nc2ccccc2n1CCCN1CCN(c2nc(-c3ccc(C)cc3)cs2)CC1	-124.5	-2.6	88.0	-3.0	.
CCc1cccc(C)c1NC(=O)COC(=O)c1cc([N+](=O)[O-])ccc1N1CCOCC1	-1.2	67.7*	103.0	-0.3	69.5*
CSCC[C@H](NC(=O)c1ccc(Cl)c([N+](=O)[O-])c1)c1nc2ccccc2[nH]1	-0.4	59.2*	100.0	-0.9	63.6*
CN1CCN(C2=Nc3cc(Cl)ccc3Nc3ccccc32)CC1	0.9	1.3	95.0	0.3	.
Cc1nc(Sc2ccc(Cl)cc2)c(C#N)c(C)c1[N+](=O)[O-]	1.9	63.6*	96.0	-0.4	21.3
O=C(Cc1ccc(S(=O)(=O)N2CCOCC2)s1)N1CCN(S(=O)(=O)c2ccccc2[N+](=O)[O-])CC1	-0.9	87.3*	103.0	0.2	83.3*
CCOc1ccccc1Nc1nnc(SC(C)C(=O)Nc2nc(-c3ccccc3)cs2)s1 (stereo not drawn)	2.2	75.6*	103.0	2.0	17.9
O=C1C(Cc2ccccc2)Nc2ncnc(N3CCN(c4ccccc4)CC3)c2N1Cc1ccc(Br)cc1 (stereo not drawn)	5.3	82.8*!	97.0	1.1	15.2
Cc1nc2ccccc2c(=O)n1NC(=O)c1ccc(C(C)(C)C)cc1	-0.3	0.8	95.0	3.3	.
CC(=O)Nc1cc(-c2ccsc2)cn2c(-c3ccc(F)cc3)cnc12	-37.1	4.4	92.0	-2.2	.
Cc1ccc(NC(=O)C2CCN(S(=O)(=O)c3ccc(C(C)(C)C)cc3)CC2)cc1S(=O)(=O)N1CCOCC1	2.7	88.9*	94.0	-0.5	31.2
CC(=O)c1cccc(-c2ccnc3c2CC(C(=O)Nc2cccc(OC(F)(F)F)c2)O3)c1 (stereo not drawn)	-3.0	53.7*	99.0	0.6	56.7*
O=C(C1CCC(=O)N(C2CCCC2)C1)N1CCN(Cc2cccc(Cl)c2)CC1 (stereo not drawn)	0.6	-9.4	95.0	1.7	.
CC1(C)CC2CC(C)(CN2S(=O)(=O)c2ccc(C(=O)Nc3ccc(S(=O)(=O)N4CCOCC4)cc3)cc2)C1 (stereo not drawn)	-0.7	57.6*	89.0	-2.7	24.8
O=c1c(S(=O)(=O)c2ccc(Cl)cc2)cn(Cc2cccc(F)c2)c2ccc(F)cc12	1.0	69.7*	95.0	0.9	31.9
O=C(OCc1cccc(C(F)(F)F)c1)c1cc([N+](=O)[O-])ccc1N1CCOCC1	-3.2	58.4*	96.0	0.4	45.9*
Cc1cc(F)ccc1-c1cc(C(=O)NC2CCCCC2)[nH]n1	3.0	1.4	90.0	4.8	.
COC(=O)c1ccccc1NC(=O)COC(=O)c1ccc(C)c(NC(=O)c2ccco2)c1	0.5	70.9*	92.0	-0.3	16.9
COc1ccc(S(=O)(=O)N2CCC(C(=O)Oc3cccc(C)c3)CC2)cc1OC	-1.2	17.6	92.0	0.0	.
CCN(C(=O)COC(=O)c1cc(-c2cccc3ccccc23)nc2ccccc12)C1CCS(=O)(=O)C1 (stereo not drawn)	-2.0	60.3*	95.0	-1.4	31.7
CCc1ccc(-c2nn(-c3cc(Cl)ccc3[N+](=O)[O-])c(=O)c3ccccc23)cc1	2.4	-5.8	101.0	3.6	.
COc1ccc(N2CCN(C(=O)CCc3nnc4ccc(N5CCC(C)CC5)nn34)CC2)cc1	1.1	1.2	89.0	-0.3	.
SMILES	SENP1 FRET inh	FAS TE block	ABCB6 inh MLPCN	hiPSC survival	FAS-TE inh conf
O=C1c2ccc(-c3ccc(Cl)c(C(F)(F)F)c3)cc2S(=O)(=O)c2cccc(C(=O)N3CCN(c4ncc(Br)cn4)CC3)c21	1.5	68.6*	99.0	1.9	11.4
O=C(c1ccc2c(c1)OCO2)N1CCC2(CC1)Oc1ccc(Cl)cc1C(=O)C21CC(c2ccccc2)=NO1 (stereo not drawn)	0.4	53.7*	95.0	-2.0	6.2
O=C(Nc1ccccc1)c1cc(C2CCCN(C(=O)c3cccs3)C2)on1 (stereo not drawn)	1.0	1.4	106.0	-2.3	.
Cc1ccc2c(C)nc(N/C(N)=N/S(=O)(=O)c3ccc([N+](=O)[O-])cc3)nc2c1	3.6	52.2*	103.0	-0.6	58.4*
Cc1[nH]n2c(=O)cc(-c3ccc([N+](=O)[O-])cc3)nc2c1-c1ccccc1	1.5	58.8*	92.0	0.6	76.5*
O=C(NCc1cccc2[nH]ccc12)C1CCC(=O)N(CCc2ccc(Cl)cc2)C1 (stereo not drawn)	-2.7	-1.6	102.0	0.1	.
CCN1C(=O)[C@H]2[C@@H](c3ccc(C)cc3)N3C(=O)N(c4ccc(C(F)(F)F)cc4)C(=O)[C@@]3(Cc3ccccc3)[C@H]2C1=O	0.3	12.1	96.0	1.4	.
CC(C)(C)c1ccc(C(=O)NCC(=O)NCC(C)(C)N2CCOCC2)cc1	-0.2	-4.1	276.0	4.6	.
O=C(COC(=O)c1cc([N+](=O)[O-])ccc1N1CCOCC1)Nc1ccc(Cl)cc1	0.1	81.3*	97.0	0.1	49.0*
COc1cccc(C2c3c(C)nn(-c4ccc([N+](=O)[O-])cc4)c3N=C3C(=O)Nc4ccccc4N32)c1 (stereo not drawn)	-36.6	71.8*	115.0	-0.3	-0.9
CCN1/C(=C\C=C(C(C)=O)C(C)=O)Sc2ccccc21	-25.5	-31.5	106.0	-0.7	.
COc1ccc(N(S(=O)(=O)c2ccccc2)S(=O)(=O)c2ccccc2)c(N)c1	1.2	15.7	88.0	-2.7	.
COc1cc2c(-c3ccc4cc[nH]c4c3)c(-c3ccc(C#N)cc3)oc(=O)c2cc1OC	-3.4	66.9*	96.0	-2.2	10.9
COc1ccc(NC(=O)COC(=O)C23CCC(=O)N2c2ccccc2S3)cc1 (stereo not drawn)	0.9	-9.6	99.0	-0.7	.
CC(C)(C)OC(=O)NCCCCCNC(=O)c1[nH]cnc1C(=O)NC1CCN(C(=O)OC(C)(C)C)CC1	1.2	19.7	98.0	-1.1	.
O=C(NCCNC(=O)c1cc(Cl)ccc1Cl)c1ccco1	0.3	-4.4	100.0	-0.4	.
O=C(CN1CCCC1)Nc1cccc(Cl)c1Cl	0.3	-2.1	98.0	-0.3	.
CCc1ccc(C2(O)CC(C(F)(F)F)=NN2C(=O)Cc2ccc([N+](=O)[O-])cc2)cc1 (stereo not drawn)	1.3	52.1*	98.0	-0.5	17.5
